Compounds with a hit are over-represented: about 1.8% of the library has one in this group of screens.
LMPTP block = LMPTP phosphatase inhibitors, primary screen, biochemical, fluorescence intensity, uHTS. Low molecular weight phosphotyrosine protein phosphatase (Homo sapiens), P24666. recombinant LMPTP-A, OMFP fluorogenic substrate. inhibition, % at 20 µM. 0.22% of 360,000 active. AID 651560, 2012;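 active means compounds that cut the enzyme signal by at least half of the control window in the single-dose screen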
Target sequence (P24666 whole entry, looked up): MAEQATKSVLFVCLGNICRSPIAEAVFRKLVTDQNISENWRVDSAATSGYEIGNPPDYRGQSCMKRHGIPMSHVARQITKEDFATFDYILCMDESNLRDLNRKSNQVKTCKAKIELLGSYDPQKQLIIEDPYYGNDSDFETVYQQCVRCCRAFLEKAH
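Assay system: LMPTP-A, protein tyrosine phosphatase of low molecular weight / Medium: pH 6.0 Bis-Tris buffer with DTT and Triton X-100 / Schedule: 50 min enzyme reaction at room temperature, protected from light / Measured by: endpoint fluorescence intensity from OMFP dephosphorylation / Read-out basis: % inhibition relative to no-enzyme and uninhibited control wells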
Scp-1 inhibitor = Scp-1 phosphatase inhibitors, primary screen, biochemical, colorimetric, uHTS. Carboxy-terminal domain RNA polymerase II polypeptide A small phosphatase 1 (Homo …. Recombinant Scp1, phosphopeptide, malachite green phosphate absorbance. inhibition, % at 20 µM. 0.88% of 340,000 active;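 active means inhibition above about 50% at 20 µM, limit read from the data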
Target sequence (Q9GZU7 76-261 limits assumed): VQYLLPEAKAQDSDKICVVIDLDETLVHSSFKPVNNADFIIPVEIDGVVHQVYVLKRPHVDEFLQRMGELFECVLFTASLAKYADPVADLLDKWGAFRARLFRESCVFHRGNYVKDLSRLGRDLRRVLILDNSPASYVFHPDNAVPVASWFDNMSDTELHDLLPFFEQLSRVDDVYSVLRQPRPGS
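Assay system: SCP-1 catalytic fragment, aa 76-261 | Buffer or medium: Tris acetate buffer pH 5.5 with MgCl2 and Tween-20 | Compound: One concentration, 20 µM, with 1.0% DMSO | Also added: Phospho 17-mer peptide substrate | Signal: Absorbance at 630 nm | Incubation: 45 min enzyme reaction at room temperature | Measure: % inhibition of SCP-1 phosphate liberation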
SUMO1 PPI mod = modulators of SUMO1 protein-protein interactions, primary screen, biochemical, uHTS; SUMO1 binding to a labelled peptide, TR-FRET, 1 h; inhibition, % at 20 µM; 0.33% of 360,000 active; Small ubiquitin-related modifier 1 (Homo sapiens), P63165; in the data active means inhibition above about 37%
Target sequence (P63165 whole entry, looked up): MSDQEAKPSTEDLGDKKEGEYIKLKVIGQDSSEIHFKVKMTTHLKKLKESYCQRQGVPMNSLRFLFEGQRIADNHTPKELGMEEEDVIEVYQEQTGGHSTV
STEP inh = STEP phosphatase inhibitors, primary screen, biochemical, fluorescence intensity, uHTS. Tyrosine-protein phosphatase non-receptor type 5 (Homo sapiens), P54829. recombinant STEP, OMFP fluorogenic substrate. inhibition, % at 20 µM. 0.25% of 360,000 active. AID 588621, 2011;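 active means inhibition at 20 µM, scaled per plate between control wells, above about 37%, limit read from the data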
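material = STEP tyrosine phosphatase | reagent = fluorogenic phosphatase substrate OMFP at 25 µM final | doses = single compound dose of 20 µM, 1% DMSO final | schedule = 20 min reaction, room temperature, in the dark | measured by = fluorescence, 480/540 nm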
DNMT1 inh = human DNMT1 methyltransferase inhibitors, primary screen, biochemical, molecular beacon, fluorescence, HinP1I cleavage, uHTS; DNA (cytosine-5)-methyltransferase 1 (Homo sapiens), P26358; inhibition (reported as % activation of signal), % at 10 µM; 0.83% of 360,000 active; AID 588458, 2011; in the data active means inhibition above about 50%
HKDC1 inhibitor = HKDC1 hexokinase inhibitors, primary screen, biochemical, fluorescence, uHTS; Q2TB90; recombinant HKDC1, G6PDH/diaphorase resazurin coupled fluorescence; inhibition, % at 20 µM; 0.16% of 340,000 active; AID 493160, 2011;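 active means inhibition above about 35% when tested at 20 µM, limit read from the data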
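test system = in-house recombinant HK5 (HKDC1) enzyme | amount = HKDC1 at 5 µg/mL | control set = DMSO-enzyme wells negative, buffer-substituted wells positive | compound = one dose of 20 µM, 1% DMSO | schedule = reaction time 90 min, room temperature, protected from light | technique = resorufin fluorescence at 613 nm | reagent = glucose with 1 mM ATP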
Of the large screens only hits and unclear results are named; the others gave an inactive call.

CCOc1cc(OCC)cc(C(=O)N2CCC[C@H]2C(=O)N2CCC[C@H]2C(=O)N(C)Cc2ccccc2)c1	SUMO1 PPI mod 58.6 (no result: Scp-1 inhibitor, STEP inh, DNMT1 inh, HKDC1 inhibitor)
CCOC(=O)C1=C[C@@H](c2ccccc2)N(S(=O)(=O)c2ccc(C)cc2)[C@H]1c1cccc(Cl)c1	none (no result: Scp-1 inhibitor, HKDC1 inhibitor)
CCN1/C(=C/c2ccc3cc(C)cc(C)c3[n+]2CC)Sc2cc(C)ccc21	LMPTP block 48
COc1ccc2c(c1)c(=O)oc1cc(OCC(=O)N3CCC(C)CC3)ccc12	Scp-1 inhibitor 77, DNMT1 inh 63
O=C1COC(c2ccccc2O)=NN1CCCl	none (no result: Scp-1 inhibitor, HKDC1 inhibitor)
CCC1Cc2[nH][nH]c(=O)c2C(CC)O1 (centres undefined)	none (no result: Scp-1 inhibitor, STEP inh, DNMT1 inh, HKDC1 inhibitor)
CCC(C)[C@@H](CN)NCC1(c2ccccc2)CC1 (some centres undefined)	SUMO1 PPI mod 37.1
COc1cccc(/C=N/Nc2nn3cnnc3c3ccccc23)c1O	none
O=Cc1cccc(OC(=O)/C=C/c2ccco2)c1	Scp-1 inhibitor 69.2, STEP inh 48.2, DNMT1 inh 92.2
CNC(CC(C)C)C(=O)NC1C(=O)NC(CC(N)=O)C(=O)NC2C(=O)NC3C(=O)NC(C(=O)NC(C(=O)O)c4cc(O)cc(O)c4-c4cc3ccc4O)C(O)c3ccc(c(Cl)c3)Oc3cc2cc(c3OC2OC(CO)C(O)C(O)C2OC2CC(C)(N)C(O)C(C)O2)Oc2ccc(cc2Cl)C1O (centres undefined)	SUMO1 PPI mod 51
Cc1ccc(F)cc1C(=O)N1CCCCC1c1cc(C(=O)NC(C)C)no1 (centres undefined)	none (no result: Scp-1 inhibitor, HKDC1 inhibitor)
Nc1ccc(Cc2ccc(N)c(O)c2)cc1O	LMPTP block 50
Cc1nn(C)c(C)c1N1C(=O)c2cccc3c(N)ccc(c23)C1=O	DNMT1 inh 93
CC(=O)Nc1ccc(/C=N/NC(=O)c2cc(-c3ccco3)nc3ccccc23)cc1	none
CCCc1nc2c(=O)n(C)c(=O)nc-2n(C)n1	LMPTP block 71.5, STEP inh 75.6, DNMT1 inh 96.8
OCC[C@H]1C[C@H](O)[C@@H](O)[C@@]2(CCCc3ccccc3O2)O1	none
COc1ccc(-c2csc3nc(C(C)(C)C)oc(=O)c23)cc1OC	none
Cc1ccc(CN2C(=O)CSCC2(C)C(=O)NCc2ccccc2)cc1 (centres undefined)	none (no result: Scp-1 inhibitor, STEP inh, DNMT1 inh, HKDC1 inhibitor)
CC(C)n1nnc(-c2ccc(OCc3ccccc3F)cc2)n1	Scp-1 inhibitor 58.3
O=C(O)c1ccc2c(c1)C1C=CCC1C(c1ccncc1)N2 (centres undefined)	none
CN(C)CCNc1ncnc2c1ncn2[C@H]1CN(Cc2cccs2)C[C@@H](CO)O1	none (no result: Scp-1 inhibitor, HKDC1 inhibitor)
COc1ccc(NS(=O)(=O)c2cccc(C(=O)NN=Cc3ccc(O)c(OC)c3)c2)cc1	SUMO1 PPI mod 63
CCN(CC)C(=O)c1ncn(C)c1C(=O)N(CC)CC	Scp-1 inhibitor 92.4
CCCCN1C=C(C(=O)OC)C(c2ccccc2Cl)C(C(=O)OC)=C1	SUMO1 PPI mod 45.7
N#Cc1sc2nc(C3CC3)cc(-c3ccccc3)c2c1N	none
CCN1/C(=C/c2ccc3cc(C)ccc3[n+]2CC)Sc2ccc3sccc3c21	LMPTP block 84, SUMO1 PPI mod 104
O=C(O)Cn1ccc2cc(S(=O)(=O)N3CCCCC3)ccc21	none (no result: Scp-1 inhibitor, HKDC1 inhibitor)
CC(C)(C)OC(=O)N1CCC(c2c(C(=O)NCC3CCN(C4CCCC4)C3)cnn2-c2ccccc2Cl)CC1 (centres undefined)	none
Nc1ncnc2oc(-c3ccco3)c(-c3ccco3)c12	LMPTP block 61, Scp-1 inhibitor 66, DNMT1 inh 93
COc1ccc(NS(=O)(=O)c2cccc(C(=O)N/N=C/c3ccc(O)cc3)c2)cc1	SUMO1 PPI mod 62
CC1(C(=O)NS(=O)(=O)c2ccc(Cl)s2)CCN1C(=O)c1ccccc1CCc1ccccc1 (centres undefined)	none (no result: Scp-1 inhibitor, HKDC1 inhibitor)
CCCCc1cc(=O)oc2cc(C)cc(OCC(=O)NC(Cc3ccc(Cl)cc3)C(=O)O)c12 (centres undefined)	none
O=C1CCC(=O)c2ccc3c4c(ccc1c24)CC3	none
O=[N+]([O-])c1cccc2c(S(=O)(=O)N3CCOCC3)cccc12	STEP inh 59
O=S(=O)(Cc1ccccc1)Nn1cnnc1	SUMO1 PPI mod 60.2
COc1cccc(NC(=S)NC(=O)/C=C/c2ccco2)c1	none
COc1ccccc1NC(=O)COC(=O)c1ccc2c(c1)OCCO2	none
C=C1c2cccc(O)c2C(O)=C2C(=O)[C@]3(O)C(O)=C(C(N)=O)C(=O)[C@@H](N(C)C)[C@@H]3[C@@H](O)[C@H]12	LMPTP block 88, SUMO1 PPI mod 72, DNMT1 inh 90
N#Cc1sc2nc(-c3ccccc3)cc(-c3ccco3)c2c1N	SUMO1 PPI mod 64
NC(=O)CSc1nnc(COc2ccccc2)n1N	none
COC(=O)C1=C(C)N(Cc2ccccc2)C(=NCCc2cccnc2)N[C@H]1c1ccc(Br)cc1	Scp-1 inhibitor 57.1
O=C(CSC1=NS(=O)(=O)c2ccccc2N1)NCc1ccc(F)cc1	none
c1ccc(CSc2nnc(-c3ccco3)o2)cc1	SUMO1 PPI mod 43.7
COc1ccc(/C=N/NC(=O)c2cc(O)c(O)c(O)c2)cc1Cn1cc([N+](=O)[O-])cn1	LMPTP block 62, Scp-1 inhibitor 83
COc1cc(NC(=O)N2CCc3nc(Nc4cc(Cl)cc(Cl)c4)ncc3C2)cc(OC)c1OC	none (no result: Scp-1 inhibitor, HKDC1 inhibitor)
COc1ccc(-c2c(C(C)=O)c(C)nc3sc4c(c23)NC(c2ccccc2)NC4=O)cc1 (centres undefined)	SUMO1 PPI mod 39.9
CC1=NN(c2ccc(C(=O)O)c(N)c2)C(=O)C1	none
CN1CCCC1CCNc1ccc2c(=O)c3ccccc3oc2c1 (centres undefined)	none
N#C/C(=C\c1ccc(O)c(O)c1)C(=O)c1ccc(O)c(O)c1	none
CCOC(=O)C1=C[C@@H](CC)N(S(=O)(=O)c2ccc(C)cc2)[C@H]1c1cccs1	none (no result: Scp-1 inhibitor, HKDC1 inhibitor)
COc1ccc(CCNC(=O)c2cc(-c3ccc(C)c(C)c3O)n[nH]2)cc1OC	SUMO1 PPI mod 36.6
CCOC(=O)C1Nc2ccc(C(=O)O)cc2C2C=CCC12 (centres undefined)	SUMO1 PPI mod 48, STEP inh 42, DNMT1 inh 60
CCOC(=O)c1c(C)nc2sc3c(c2c1-c1ccc(OC)cc1)NC(c1ccccc1)NC3=O (centres undefined)	SUMO1 PPI mod 46.6
Cc1noc(C)c1S(=O)(=O)Nc1ccc2c(c1)C(=O)N([C@@H](C)CO)C[C@H](C)[C@@H](CN(C)Cc1ccc(C(F)(F)F)cc1)OCCCC[C@H](C)O2	none (no result: Scp-1 inhibitor, HKDC1 inhibitor)
Nc1nc(SCc2ccccc2)c2ncn(C3OC(CO)C(O)C3O)c2n1 (centres undefined)	none
